Experimental data of several laboratories.
pEC50, pIC50, pKd, pKi: −log10 of the molar value.
VASP: Vasodilator-stimulated phosphoprotein (VASP, Homo sapiens, UniProt P50552)
ABHD6: Monoacylglycerol lipase ABHD6 (ABHD6, Homo sapiens, UniProt Q9BV23)
HTR5A: 5-hydroxytryptamine receptor 5A (HTR5A, Homo sapiens, UniProt P47898)

SMILES	target	assay	setting	endpoint	value
O=P(O)(O)Oc1ccccc1OP(=O)(O)O	Signal transducer and activator of transcription 6, SH2 (Homo sapiens, UniProt P42226)	ligand displacement, FP		pKi	4.74
CC(=O)N[C@@H](CO)C(=O)N[C@@H](Cc1ccccc1)C(=O)N[C@@H](CCC(=O)O)C(=O)N[C@@H](Cc1ccccc1Cl)C(=O)N1CCC[C@H]1C(=O)N1CCC[C@H]1C(=O)N1CCC[C@H]1C(=O)N1CCC[C@H]1C(=O)N[C@H](C(=O)N[C@@H](CCC(=O)O)C(=O)N[C@@H](CC(=O)O)C(=O)N[C@@H](CCC(=O)O)C(=O)N[C@@H](CC(C)C)C(N)=O)[C@@H](C)O	VASP	binding, fluorescence		pKd	5.82
O=C(Nc1cccc(-c2ccn3c(CC4CC4)nnc3c2C(F)(F)F)c1)c1ccc(S(=O)(=O)F)cc1	Metabotropic glutamate receptor 8 (GRM8, Homo sapiens, UniProt O00222)	calcium signal, agonist		pEC50	< 4.30
CC(=O)N[C@@H](CO)C(=O)N[C@@H](Cc1ccccc1)C(=O)N[C@@H](CCC(=O)O)C(=O)N[C@@H](Cc1ccccc1)C(=O)N1CCC[C@H]1C(=O)N1CCC[C@H]1C(=O)N1CCC[C@H]1C(=O)N1CCC[C@H]1C(=O)N[C@H](C(=O)N[C@@H](CCC(=O)O)C(=O)N[C@@H](CC(=O)O)C(=O)N[C@@H](CCC(=O)O)C(=O)N[C@@H](CC(C)C)C(N)=O)[C@@H](C)O	VASP	binding, fluorescence		pKd	4.72
CN(C(=O)Oc1nsnc1N1CCOCC1)C1CCCCCCC1	ABHD6	enzyme activity, inhibitor, fluorescence	lysate	pIC50	7.36
CN1CCc2c(c3ccccc3n2Cc2ccccc2)C1	HTR5A	ligand displacement, radioligand		pKi	6.89
CN(C(=O)Oc1nsnc1N1CCCCC1)C1CCCCCC1	ABHD6	enzyme activity, inhibitor, fluorescence	lysate	pIC50	7.37
CCCCOc1ccc(C(=O)CCN2CCCCC2)cc1	D(4) dopamine receptor (DRD4, Homo sapiens, UniProt P21917)	ligand displacement, radioligand		pIC50	5.39
CN(C(=O)Oc1nsnc1N1CCCCC1)c1ccc([N+](=O)[O-])cc1	ABHD6	enzyme activity, inhibitor, fluorescence	lysate	pIC50	5.90
CN(Cc1ccc(NC(=O)C2=Cc3cc(-c4ccc(OCCCF)cc4)ccc3CCC2)cc1)C1CCOCC1	HTR5A	ligand displacement, radioligand		pKi	5.30
COc1ccc(N(C)C(=O)Oc2nsnc2N2CCCCC2)cc1	ABHD6	enzyme activity, inhibitor, fluorescence	lysate	pIC50	6.58
Cc1ccc(Cc2ccc3c(c2)CN(C(=O)[C@@H](N)Cc2c(C)cc(O)cc2C)CC3)cc1	Mu-type opioid receptor (Oprm1, Rattus norvegicus, UniProt P33535)	ligand displacement, radioligand	cell membranes	pKi	6.94
